System: MS2 coat protein
Test: apparent Kd, MS2 coat protein; higher = weaker binding; RNA-MaP array; FMN 200 µM where present
Outline: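 Green signal from SNAP-549-labelled MS2 coat protein was normalised to red-channel RNA signal and to the median Fmax of control clusters. The protein was titrated from 0.7 or 1.5 nM, doubling to 3 µM, without and then with constant ligand, over designs transcribed by stalled E. coli RNA polymerase on Illumina sequencing-chip clusters, in 100 mM Tris-HCl pH 7.5, 80 mM KCl, 4 mM MgCl2, BSA, DTT, yeast tRNA and Tween-20. The apparent Kd is the median of filtered per-cluster binding-curve fits.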

[1] = designed as: OFF switch for flavin mononucleotide, no ligand
[2] = ligand present: flavin mononucleotide, designed as: OFF switch for flavin mononucleotide
[3] = designed as: ON switch for flavin mononucleotide, no ligand
[4] = ligand present: flavin mononucleotide, designed as: ON switch for flavin mononucleotide

Sequence	apparent Kd [1]	apparent Kd [2]	apparent Kd [3]	apparent Kd [4]
CAAACCAGAGGAUAUGCGCAUAGAUCAGACUUUGUUUCUGAACAUGAGGAUCACCCAUGUAGAAGGCUGUAAAC	25.5 nM	24.4 nM	–	–
GACGGUGAUGUAGGAUAUACGCUGGAAUACAGCGUAGAAGGACAUGAGGAUCACCCAUGUAAAGUGUCUCCAAAUAACACCGUC	31.5 nM	90.8 nM	–	–
GACUGAUUACAGAAGGUGUAAGACAUGAGGAUCACCCAUGUGAUAUAGGGUAUAUUUGAAUAUAACAAGGAUAUGUAUAAAUCA	–	–	102 nM	60.4 nM
UAAUAAUAAUAAUAGCAGUUACAUGAGGAUCACCCAUGUAUAUAGGAUAUCGUCAGGAAUACUGACGAGAAGGAUAUACUCUGC	21.9 nM	26.2 nM	–	–
AGACUGAAGCAAGGAUAUUGUAAGGUUAUUGUACAAGAAGGUGCUGUUUAUGUCUCUUAACAUGAGGAUCACCCAUGUUUUGAA	–	–	19.7 nM	19.1 nM
CGUCGAUACCAGAAGGACAUGAGGAUCACCCAUGUAGGAUAUGGGUGACCGGGAUGGCGGACACGCUGCCCGGGCACAUGCGAC	–	–	10.6 nM	7.79 nM
UUGGACGUCAUAGGAUAUGUAGGAUAUUCCUACAUGAGGAUCACCCAUGUUGACAUGGAAGAAGGACAGAAGGACGAUGUCCAU	–	–	665 nM	10.7 nM
AAUAUGAGCUGGAAUAAACCUAAAACAUGAGGAUCACCCAUGUAGGAUAUCAGCACGAUAAGUGCUGAGAAGGACAACCAGCUC	14.4 nM	13.9 nM	–	–
AUGUUAGGGAGAGGAUAUUGACAUGAGGAUCACCCAUGUAUUUGGGAGUGUUUACUGAAUUCUUACGAGAAGGCUUACGAAAUU	396 nM	242 nM	–	–
CCCUCAACAUGAGGAUCACCCAUGUAGGAUAUCGCUAUUGUAAUCAUGAAACAUGAUUACAAUAGCGAGAAGGACAUAUGCAAA	25.2 nM	126 nM	–	–
CAGUACUGAGGAUAUACAUGAGGAUCACCCAUGUGCCUAAGCUAGGAUACUAGCAUUAGUAGAAGGCAGUACUG	12.8 nM	24.8 nM	–	–
CCAGCAACAUGAGGAUCACCCAUGUAGGAUAUCGCUAUUGUAAUCAUGAAACAUGAUUACAAUAGCGAGAAGGACAUAUGCUCC	7.53 nM	10.2 nM	–	–
GCGGCUCACAUGAGGAUCACCCAUGUUCGCAUAUUGUGAAACAGAAGGCGGACUCAGCGAUGGGCCGAGGAUAUGUUUCCCACA	–	–	124 nM	25.8 nM
GGAAUAGCAUGAGGAUAUGCUGGAGUUUAGACAGCAGAAGGCAUGUCAUAAGACAUGAGGAUCACCCAUGUAAUUACAAUACCA	–	–	102 nM	11.7 nM
CGAUGUUAUGCAGGAUAUCUCCCUUGAAUGCGGAGAGAAGGGCAUAGGGAGACAUACGCCUUAUUACAUGAGGAUCACCCAUGU	8.42 nM	7.86 nM	–	–
GGUUGUCAUCGUCGUCCUUUCGGUACAUGAGGAUCACCCAUGUAGGAUAUGCUGCAUUCGAUGUGGCAGAAGGGCAUGUGUGUU	25.5 nM	71.5 nM	–	–
ACUUUACGAGGAUAUACUGUCGGGCCUCGGGCGUACAUGCGACAUGAGGAUCACCCAUGUAGAAGGCGUUUACU	33.1 nM	119 nM	–	–
UACUUGUCAGGAUAUCUUACAUUAACAUCGUAGUUACAAUUGGAGAAGGGACAUGAGGAUCACCCAUGUUUGGC	25.8 nM	34.5 nM	–	–
GGUGCGUAUGUGAGGAUAUGCUGGUCCUUGGAUCGGCAGAAGGUACAUGAGGAUCACCCAUGUGGUGUCGUUCU	382 nM	251 nM	–	–
ACAGGCUUCGAGAAGGACAUGAGGAUCACCCAUGUGCGUGUGAAGCAGCCGUGAGGCUGCAUCAUGUAGGAUAUCGGAGUCUGC	73 nM	557 nM	–	–
UUGUCGCAUGUAGGAUAUGUAUGUUAUUAUCAUACAGAAGGACAUGAGGAUCACCCAUGUGUAUUAUUAUUAUAUGUUACAUAU	20.4 nM	19.8 nM	–	–
UUAAAUCAUGUAGGAUAUGCAUGGCGAAGCUACGCAGAAGGACAUGAGGAUCACCCAUGUUCUAGCUACCGAGUACGGUGGCAA	20.6 nM	86.3 nM	–	–
UUAUGUCGCGUAGGAUAUCAUUAGAUUUGUAAUUUAAUUGUAAUUUCGAUAUGAGAAGGACGUACACAUGAGGAUCACCCAUGU	16.4 nM	14.2 nM	–	–
GUUUAGUGAGGAUAUGUGGCUUCGAUCGUGCGAAGAAGGCUACAGAAGGCACAUGAGGAUCACCCAUGUUCCUC	101 nM	728 nM	–	–

Sequence	apparent Kd [1]	apparent Kd [2]	apparent Kd [3]	apparent Kd [4]
GGCAUACAUGAGGAUCACCCAUGUAACCUGCACUAAGGAUAUGGCGUGGCCCAUGGCUACCCAGAAGGUAGAUAAA	–	–	136 nM	195 nM
CCGAUAAUGUAGGAUAUCGUAUCGGAAACGAUACGAGAAGGGCAAACAUGAGGAUCACCCAUGUUCCUUAACGG	17.4 nM	18.5 nM	–	–
CACUGUCAUGCAGGAUAUGCAUUGGAUUACAAUGCAGAAGGGCGAUUACAUGAGGAUCACCCAUGUGUAGACAGUGAAGAAGAG	–	–	165 nM	12.7 nM
GCAUUGAUAACAGGAUAUAUGAAUCCUACAUGAGGAUCACCCAUGUAGGUGAUCAGCCGCGAUUAGUAGAAGGGUUAUCAAUGC	–	–	11.4 nM	6.43 nM
UUGUUAGGGAGAGGAUAUUGACAUGAGGAUCACCCAUGUACUUGGGAGUGUUUACUGAAUUCUUACGAGAAGGCUUACAAAUUU	165 nM	105 nM	–	–
GGAUCGAAAGUGAGGAUAUACCACUGGAUACAGUGGUAGAAGGCACAUGAGGAUCACCCAUGUCCUUACGAUCC	20.8 nM	117 nM	–	–
AGUGACGGUACAGGAUAUGCUGGACUUUGUCCAGCAGAAGGGUAUUAACAUGAGGAUCACCCAUGUUCCGUCACCAAAUUUAAU	–	–	41 nM	7.4 nM
AAUCUUUUUAUGGGAUUACAAUAUGAGGAUAUCAUUCAUUUAUACAUGAGGAUCACCCAUGUUACUGAGAAGGCAUAUAUAAUA	–	–	–	11 nM
UGGUGAGUCAAGAAGGACAUGAGGAUCACCCAUGUAGGAUAUUGGCGUCACGGCUCCAAUACGUACAUGUGGGACGGUCAAAGG	–	–	48.6 nM	16.5 nM
GAGGAACAUGAGGAUCACCCAUGUGAGGAUAUGCAUAGUGAGGUAGUAGAAGUUGAAUGCAGAAGGUACACUGA	42.2 nM	32.2 nM	–	–
UUGUUAUGUGUAGGAUAUGCAUAUUAUUAUUAUGCAGAAGGACAUGAGGAUCACCCAUGUAUAUUAUUAUUAUAUAUUAUAUAU	28.7 nM	37 nM	–	–
CAGUACUGAGGAUAUACAUGAGGAUCACCCAUGUGUUCCAGCUAGGAAACUAGCAAAAGUAGAAGGCAGUACUG	27.5 nM	589 nM	–	–
UAUUAGUAAGGAUAUCUCGUCAUGGACGUGAGUCCAUGACGAGAGAAGGUACAUGAGGAUCACCCAUGUCUAUU	18.1 nM	19.4 nM	–	–
ACGUGACGGUGCGCGAGUGGACGGAGAAGGCAGACAUGAGGAUCACCCAUGUGAGCCUGCUAUUCUGAGGAUAUCCGUCCGCUC	38.8 nM	257 nM	–	–
UAUUUAUAAUAUUUUAACAUGAGGAUCACCCAUGUCGCUAGACAGGAUAUAUUUUAUUUGUUUAAGUAGAAGGGUCAUAGAUUU	–	–	175 nM	145 nM
AACUCUGAGAAGGAUAUACAGUGCGAAAGGACAGUAGAAGGUUUCACAUGAGGAUCACCCAUGUCGAAUAGUGA	24.7 nM	33.8 nM	–	–
GCCAUCGCAUGAGGAUAUGGUCAGGUUUCCUGACCAGAAGGCAUGUCAUAAGACAUGAGGAUCACCCAUGUAGUUAAGAUGGCA	–	–	717 nM	48.4 nM
UACGGACAUGAGGAUCACCCAUGUGAGGAUAUCGGUACCGAUAGCAUAAUCUACUCGGCGAGAAGGCACAGCGU	30.7 nM	40.1 nM	–	–
UAUGACAUGAGGAUCACCCAUGUCAGCGAGAAAUGAGAGUCACAGGAUAUGUUUUCGGCCGGCAGACAGAAGGGUGACCCUCCG	–	–	7.33 nM	6.74 nM
UGGUACAUGGGAGGAUAUGGGUUGAUAACAUGAGGAUCACCCAUGUUAAAUAAGCCGAGAGGCUACUAGAAGGCCCAUGUACCU	–	–	819 nM	28.9 nM
CGCCUGUGAGGAUAUUAGUAGUAGUCAGAAUAGACUAUUACUGAGAAGGUACAUGAGGAUCACCCAUGUUGGCG	20.9 nM	19.1 nM	–	–
UUGGACGUCGUAGGAUAUGUAGGAUAUUCCUACAUGAGGAUCACCCAUGUUGACAUGAAAGAAGGACAGAAGGACGAUGUCCAU	–	–	144 nM	5.77 nM
GCACUGGAUGUAGGAUAUCAGGACGAUAAGUCCUGAGAAGGACAUGAGGAUCACCCAUGUCUCAAAUACCAGUGCAAUAAUAUA	12.3 nM	14.8 nM	–	–
AGUUUUGUACAUGAGGAUCACCCAUGUUAAUAUGUGGUAGUCAGAAGGCAUUGUUAGUGUUUAUAUGAGGAUAUGAUUAUUCAG	–	–	41.1 nM	16.4 nM

Source: the EternaBench riboswitch data
